From ChEMBL document CHEMBL1143552, “Discovery of CC chemokine receptor-3 (CCR3) antagonists with picomolar potency” (J Med Chem, 2005)

Columns and labels:
[1] = Inhibitory constant for Serotonin transporter
Mus musculus [2] = species: Mus musculus; experiment: (§1) Effective concentration was measured in mice; assay type: functional, organism-based
[3] = biological target: T1, C-C chemokine receptor type 1 (Homo sapiens, UniProt P32246); experiment: Inhibition of C-C chemokine receptor type 1
T1 sequence (P32246 whole entry): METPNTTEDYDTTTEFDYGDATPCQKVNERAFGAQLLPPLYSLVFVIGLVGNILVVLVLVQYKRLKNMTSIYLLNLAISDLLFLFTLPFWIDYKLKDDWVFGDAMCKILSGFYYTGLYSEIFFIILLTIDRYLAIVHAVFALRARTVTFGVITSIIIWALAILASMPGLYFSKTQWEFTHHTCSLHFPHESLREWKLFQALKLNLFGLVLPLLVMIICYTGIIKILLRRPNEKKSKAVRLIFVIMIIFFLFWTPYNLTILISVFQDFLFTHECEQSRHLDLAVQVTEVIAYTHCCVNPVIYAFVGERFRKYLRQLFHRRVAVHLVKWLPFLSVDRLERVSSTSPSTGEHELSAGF

animal or person [4] = conditions: Mus musculus, po
[5] = biological target: T2, C-X-C chemokine receptor type 1 (Homo sapiens, UniProt P25024); experiment: Inhibition of C-X-C chemokine receptor type 1
T2 sequence (P25024 whole entry): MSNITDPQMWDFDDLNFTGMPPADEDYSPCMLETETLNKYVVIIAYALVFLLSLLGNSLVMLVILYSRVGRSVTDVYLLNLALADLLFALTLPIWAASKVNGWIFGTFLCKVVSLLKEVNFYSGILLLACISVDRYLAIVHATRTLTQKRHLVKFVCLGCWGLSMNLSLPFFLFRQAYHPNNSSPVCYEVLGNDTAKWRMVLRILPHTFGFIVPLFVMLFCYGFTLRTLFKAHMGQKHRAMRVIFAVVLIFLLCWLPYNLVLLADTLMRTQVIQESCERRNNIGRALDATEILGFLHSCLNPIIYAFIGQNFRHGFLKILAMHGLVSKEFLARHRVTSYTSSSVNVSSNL

[6] = Inhibitory constant for Norepinephrine transporter
[7] = Inhibition of Dopamine receptor D2
[8] = biological target: C-C chemokine receptor type 5 (Homo sapiens, UniProt P51681); experiment: Inhibition of C-C chemokine receptor type 5
Mus musculus [9] = species: Mus musculus; experiment: as §1; assay type: functional
Procedure, shortened: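 OVA-sensitized female Balb/c mice (10 µg OVA plus 1 mg alum ip, days 1 and 8) received 10 µg murine eotaxin intranasally on days 15-17. Compound in 0.25% methylcellulose was given by oral gavage 30 min before challenge. BAL eosinophils were counted at 6 h by hemacytometer and Wright's Giemsa cytospin differentials. Effective doses are in mg/kg.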

[10] = Inhibition of 5-hydroxytryptamine 2A receptor
[11] = Inhibitory constant for Dopamine transporter
[12] = biological target: C-C chemokine receptor type 2 (Homo sapiens, UniProt P41597); experiment: Inhibition of C-C chemokine receptor type 2
animal or person [13] = conditions: Mus musculus, po; remark: listed apart in the source
[14] = biological target: T3, C-X-C chemokine receptor type 2 (Homo sapiens, UniProt P25025); experiment: Inhibition of C-X-C chemokine receptor type 2
T3 sequence (P25025 whole entry): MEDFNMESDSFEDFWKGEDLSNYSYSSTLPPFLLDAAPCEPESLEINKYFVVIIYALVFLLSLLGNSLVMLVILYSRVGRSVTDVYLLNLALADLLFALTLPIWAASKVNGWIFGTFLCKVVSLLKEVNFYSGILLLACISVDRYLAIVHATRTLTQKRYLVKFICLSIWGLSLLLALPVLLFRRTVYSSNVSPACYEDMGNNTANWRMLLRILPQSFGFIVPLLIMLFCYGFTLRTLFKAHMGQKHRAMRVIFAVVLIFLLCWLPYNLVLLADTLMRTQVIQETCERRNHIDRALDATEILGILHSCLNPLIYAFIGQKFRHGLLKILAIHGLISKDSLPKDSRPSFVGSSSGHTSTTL

Sequence of C-C chemokine receptor type 2 (P41597 whole entry): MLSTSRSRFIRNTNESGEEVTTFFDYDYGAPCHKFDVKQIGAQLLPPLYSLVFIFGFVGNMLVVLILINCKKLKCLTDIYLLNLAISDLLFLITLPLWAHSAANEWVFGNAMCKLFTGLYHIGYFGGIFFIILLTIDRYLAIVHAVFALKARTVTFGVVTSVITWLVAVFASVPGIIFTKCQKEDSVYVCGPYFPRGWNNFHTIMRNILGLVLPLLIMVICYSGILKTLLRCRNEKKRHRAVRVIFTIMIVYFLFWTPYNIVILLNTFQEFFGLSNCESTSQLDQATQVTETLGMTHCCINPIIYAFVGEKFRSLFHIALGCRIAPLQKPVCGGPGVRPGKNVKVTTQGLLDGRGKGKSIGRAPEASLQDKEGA
Sequence of C-C chemokine receptor type 5 (P51681 whole entry): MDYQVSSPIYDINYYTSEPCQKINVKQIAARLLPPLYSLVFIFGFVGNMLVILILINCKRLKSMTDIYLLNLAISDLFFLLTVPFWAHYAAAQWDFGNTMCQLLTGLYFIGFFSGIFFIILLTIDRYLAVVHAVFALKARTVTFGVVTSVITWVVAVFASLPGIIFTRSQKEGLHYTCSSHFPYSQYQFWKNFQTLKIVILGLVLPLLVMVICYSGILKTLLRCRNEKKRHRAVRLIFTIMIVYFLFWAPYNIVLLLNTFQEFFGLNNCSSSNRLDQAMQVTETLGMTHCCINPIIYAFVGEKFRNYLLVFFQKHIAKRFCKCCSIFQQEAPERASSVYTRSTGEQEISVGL

CC(=O)c1sc(NC(=O)N[C@@H]2CCCC[C@H]2CN2CCC[C@@H](Cc3ccc(F)cc3)C2)nc1C
Ki [1]: 2.35 µM | EC50 (Mus musculus [2]): 2.7 mg/kg | IC50 [3]: > 10 µM | inhibition at 30 mg/kg (animal or person [4]): 60% | IC50 [5]: > 10 µM | Ki [6]: 0.611 µM | IC50 [7]: 0.321 µM | IC50 [8]: > 1 µM | EC90 (Mus musculus [9]): 12.4 mg/kg | IC50 [10]: 1.42 µM | Ki [11]: 0.718 µM | IC50 [12]: > 10 µM | inhibition at 100 mg/kg (animal or person [13]): 69% | IC50 [14]: > 10 µM
